{"source": "ChEMBL document CHEMBL1152212", "about": "“Docking study, synthesis, and in vitro evaluation of fluoro-MADAM derivatives as SERT ligands for PET imaging” (Bioorg Med Chem, 2008)", "key": {"[1]": {"target": "T1, Sodium-dependent serotonin transporter (Rattus norvegicus, UniProt P31652)", "T1 sequence (P31652 whole entry)": "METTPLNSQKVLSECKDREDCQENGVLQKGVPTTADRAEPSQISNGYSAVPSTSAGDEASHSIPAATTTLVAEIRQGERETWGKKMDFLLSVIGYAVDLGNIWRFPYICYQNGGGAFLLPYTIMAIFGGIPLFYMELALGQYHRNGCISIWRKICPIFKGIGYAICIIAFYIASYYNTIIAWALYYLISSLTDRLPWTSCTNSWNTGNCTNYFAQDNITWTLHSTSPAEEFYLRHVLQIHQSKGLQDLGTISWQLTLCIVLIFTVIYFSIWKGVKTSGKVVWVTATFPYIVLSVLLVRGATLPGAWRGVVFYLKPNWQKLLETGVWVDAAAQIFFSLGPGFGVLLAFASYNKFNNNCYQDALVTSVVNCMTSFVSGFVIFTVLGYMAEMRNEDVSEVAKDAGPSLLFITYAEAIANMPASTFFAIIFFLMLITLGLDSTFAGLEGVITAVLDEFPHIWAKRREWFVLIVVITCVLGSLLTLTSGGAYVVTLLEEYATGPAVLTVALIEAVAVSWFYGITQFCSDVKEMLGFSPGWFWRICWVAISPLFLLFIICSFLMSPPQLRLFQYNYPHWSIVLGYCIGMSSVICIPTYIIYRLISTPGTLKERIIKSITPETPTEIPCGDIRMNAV", "experiment": "Displacement of [3H]MADAM from SERT in rat brain cortex membrane", "assay_type": "cell membranes", "outline": "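Paroxetine defined nonspecific binding. Bound radioactivity was collected by GF/B filtration with an ice-cold wash and beta-counted. IC50 was read graphically and Ki derived by Cheng-Prusoff. Samples run in duplicate; values are the mean of four determinations.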"}, "[2]": {"target": "Sodium-dependent dopamine transporter (Homo sapiens, UniProt Q01959)", "sequence (Q01959 whole entry)": "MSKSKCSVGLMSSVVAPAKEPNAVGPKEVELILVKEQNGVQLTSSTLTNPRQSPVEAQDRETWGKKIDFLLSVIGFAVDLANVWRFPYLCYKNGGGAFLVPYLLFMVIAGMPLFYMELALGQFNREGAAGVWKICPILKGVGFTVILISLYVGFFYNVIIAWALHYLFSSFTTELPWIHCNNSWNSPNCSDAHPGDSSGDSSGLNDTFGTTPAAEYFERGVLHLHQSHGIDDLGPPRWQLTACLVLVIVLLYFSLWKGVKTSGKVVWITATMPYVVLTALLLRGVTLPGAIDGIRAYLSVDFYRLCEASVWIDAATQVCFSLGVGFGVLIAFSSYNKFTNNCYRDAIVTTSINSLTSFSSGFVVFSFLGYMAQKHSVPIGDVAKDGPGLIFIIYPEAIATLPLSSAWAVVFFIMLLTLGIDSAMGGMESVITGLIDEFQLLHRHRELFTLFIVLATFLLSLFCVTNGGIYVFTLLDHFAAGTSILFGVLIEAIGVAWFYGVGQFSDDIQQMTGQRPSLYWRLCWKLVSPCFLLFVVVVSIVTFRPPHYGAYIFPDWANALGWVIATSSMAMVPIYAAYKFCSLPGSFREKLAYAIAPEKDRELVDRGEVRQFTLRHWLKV", "experiment": "Displacement of [3H]GBR-12935 from human cloned DAT expressed in HEK293 cells", "assay_type": "cell-based"}, "[3]": {"target": "Sodium-dependent noradrenaline transporter (Homo sapiens, UniProt P23975)", "sequence (P23975 whole entry)": "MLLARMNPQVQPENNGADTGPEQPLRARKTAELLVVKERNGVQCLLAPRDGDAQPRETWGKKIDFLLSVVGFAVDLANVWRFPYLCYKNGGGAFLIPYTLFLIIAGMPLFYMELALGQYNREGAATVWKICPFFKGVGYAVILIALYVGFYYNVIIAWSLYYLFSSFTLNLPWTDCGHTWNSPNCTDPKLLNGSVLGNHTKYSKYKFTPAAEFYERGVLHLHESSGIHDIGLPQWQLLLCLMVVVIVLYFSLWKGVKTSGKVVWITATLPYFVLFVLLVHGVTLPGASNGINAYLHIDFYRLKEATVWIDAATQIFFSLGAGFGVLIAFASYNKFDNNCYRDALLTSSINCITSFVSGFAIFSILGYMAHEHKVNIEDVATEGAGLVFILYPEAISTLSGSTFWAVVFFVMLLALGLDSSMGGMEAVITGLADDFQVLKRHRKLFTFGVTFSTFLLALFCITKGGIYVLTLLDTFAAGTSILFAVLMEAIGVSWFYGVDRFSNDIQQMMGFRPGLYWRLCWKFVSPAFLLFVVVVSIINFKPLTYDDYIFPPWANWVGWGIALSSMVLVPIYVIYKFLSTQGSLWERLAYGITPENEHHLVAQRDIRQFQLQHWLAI", "experiment": "Displacement of [3H]nisoxetine from human cloned NET expressed in HEK293 cells", "assay_type": "cell-based"}, "[4]": {"experiment": "Partition coefficient, log P at pH 7.4 by reverse-phase HPLC", "assay_type": "physicochemical", "settings": "octanol/water, read-out: logP", "outline": "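Indirect log P7.4 from retention time (triplicate) on a C-18 column (5 µm, 4.6 × 150 mm) eluted with methanol/0.1 M phosphate buffer pH 7.4 (50/50) at 1 mL/min. Calibrated against seven standards dissolved in mobile phase: quinoline, phenol, benzamide, chlorpromazine, hexachlorobenzene, ADAM and MADAM. Calibration equation: y = 1.438·Ln(retention time) – 0.7301, R² 0.93.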"}, "[5]": {"target": "T1, Sodium-dependent serotonin transporter"}, "[6]": {"target": "T1, Sodium-dependent serotonin transporter", "experiment": "Displacement of [125I]IDAM from SERT in rat brain cortex membrane", "assay_type": "cell membranes"}, "[7]": {"experiment": "Partition coefficient, log P in n-octanol/0.02 M phosphate buffer at pH 7.4", "assay_type": "physicochemical"}}}
{"compound": "Cc1ccc(Sc2ccccc2CN(C)C)c(NCc2ccc(F)cc2)c1", "values": [{"measurement": "Ki", "setting": "[1]", "result": 10.1, "unit": "nM"}, {"measurement": "Ki", "setting": "[2]", "result": "> 1500", "unit": "nM"}, {"measurement": "Ki", "setting": "[3]", "result": "> 1200", "unit": "nM"}, {"measurement": "chromatographic logD", "setting": "[4]", "result": 4.7}]}
{"compound": "Cc1ccc(Sc2ccccc2CN(C)C)c(NC(=O)c2ccc([N+](=O)[O-])cc2)c1", "values": [{"measurement": "Ki", "setting": "[1]", "result": "> 100", "unit": "nM"}, {"measurement": "Ki", "setting": "[2]", "result": "> 1000", "unit": "nM"}, {"measurement": "Ki", "setting": "[3]", "result": "> 1000", "unit": "nM"}]}
{"compound": "CN(C)Cc1ccccc1Sc1ccc(I)cc1CO", "values": [{"measurement": "Ki", "setting": "[5]", "result": 0.1, "unit": "nM"}]}
{"compound": "CN(C)Cc1ccccc1Sc1ccc(Br)cc1NC(=O)c1ccc(F)cc1", "values": [{"measurement": "Ki", "setting": "[6]", "result": 8, "unit": "nM"}]}
{"compound": "CN(C)Cc1ccccc1Sc1ccccc1NC(=O)c1ccc(F)cc1", "values": [{"measurement": "Ki", "setting": "[6]", "result": 34, "unit": "nM"}]}
{"compound": "CNCc1ccccc1Sc1ccc(C)cc1NC(=O)c1ccc(F)cc1", "values": [{"measurement": "Ki", "setting": "[1]", "result": "> 500", "unit": "nM"}, {"measurement": "Ki", "setting": "[2]", "result": "> 1000", "unit": "nM"}, {"measurement": "Ki", "setting": "[3]", "result": "> 2500", "unit": "nM"}]}
{"compound": "CNCc1ccccc1Sc1ccc(C)cc1NCc1ccc(F)cc1", "values": [{"measurement": "Ki", "setting": "[1]", "result": "> 100", "unit": "nM"}, {"measurement": "Ki", "setting": "[2]", "result": "> 2000", "unit": "nM"}, {"measurement": "Ki", "setting": "[3]", "result": "> 1000", "unit": "nM"}]}
{"compound": "Cc1ccc(Sc2ccccc2CN(C)C)c(NCc2ccc([N+](=O)[O-])cc2)c1", "values": [{"measurement": "Ki", "setting": "[1]", "result": 60, "unit": "nM"}, {"measurement": "Ki", "setting": "[2]", "result": "> 1000", "unit": "nM"}, {"measurement": "Ki", "setting": "[3]", "result": "> 1900", "unit": "nM"}]}
{"compound": "Cc1ccc(Sc2ccccc2CN(C)C)c(NC(=O)c2ccc(F)cc2)c1", "values": [{"measurement": "Ki", "setting": "[1]", "result": 14.3, "unit": "nM"}, {"measurement": "Ki", "setting": "[2]", "result": "> 1000", "unit": "nM"}, {"measurement": "Ki", "setting": "[3]", "result": "> 5200", "unit": "nM"}, {"measurement": "chromatographic logD", "setting": "[4]", "result": 2.99}]}
{"compound": "CN(C)Cc1ccccc1Sc1ccc(I)cc1N", "values": [{"measurement": "logD", "setting": "[7]", "result": 2.52}]}
{"compound": "CN(C)Cc1ccccc1Sc1ccc(I)cc1NC(=O)c1ccc(F)cc1", "values": [{"measurement": "Ki", "setting": "[6]", "result": 193, "unit": "nM"}]}
{"compound": "Cc1ccc(Sc2ccccc2CN(C)C)c(N)c1", "values": [{"measurement": "Ki", "setting": "[2]", "result": "> 1000", "unit": "nM"}, {"measurement": "Ki", "setting": "[3]", "result": 325, "unit": "nM"}, {"measurement": "logD", "setting": "[7]", "result": 2.46}]}
{"compound": "CN(C)Cc1ccccc1Sc1ccc(Cl)cc1NC(=O)c1ccc(F)cc1", "values": [{"measurement": "Ki", "setting": "[6]", "result": 0.9, "unit": "nM"}]}
